Consider one compound from ChEMBL document CHEMBL3865787, “Combinatorial synthesis, in silico, molecular and biochemical studies of tetrazole-derived organic selenides with increased selectivity against hepatocellular carcinoma” (Eur J Med Chem, 2016).

The structures appear in SMILES notation. pIC50: −log10 of the molar value. Active and inactive are the calls of the source. The rule behind the calls is not given here.

Series [1] can be described thus: Downregulation of Bcl2 expression in human HepG2 cells at IC50 after 48 hrs by ELISA. The series is classed as functional, cell-based. The method, boiled down:
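For ELISA, lysates had biotin conjugate 2 h at 25 °C, then streptavidin-HRP 1 h at 25 °C, read at 450 nm. Comparison was with untreated cells; mean ± SD, ANOVA with LSD/Dunnett post hoc.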

Series [2] is described as follows: Pro-oxidant activity as bleomycin-Fe2+ induced calf thymus DNA damage measured as absorbance at 2 mM after 1 hr by thiobarbituric acid-based assay. More on the design: unit not given here. The note with it: cattle, 2000 µM. The series is classed as ADME. The method, boiled down:
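The mix held calf thymus DNA 0.5 mg/mL, bleomycin sulfate 0.05 mg/mL, MgCl2 5 mM, FeCl3 50 mM and sample 2 mM. Ascorbic acid was the positive control. Capped tubes were heated at 80 °C for 30 min, ice-cooled, shaken and centrifuged. DNA damage was read as the increase in absorbance at 532 nm. Means of 3 replicates.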

Series [3] in a line: Therapeutic index, ratio of IC50 for human WI38 cells to IC50 for human HepG2 cells. The series is classed as cell-based. The note with it: WI38 cells and HepG2 cells, read-out: Ratio IC50. In short, it runs like this: (§1)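 Cells were grown in DMEM with 10% calf serum and seeded at 50,000 cells/mL. They grew 2 days at 37 °C, 10% CO2, then took serial compound dilutions for 48 h. MTT (final 0.5 mg/mL) ran 2 h; formazan was washed, dissolved in DMSO and read at 590 nm. IC50 was taken from dose-response curves as the mean of two parallel experiments. 5-FU was the positive control. TI = IC50 WI-38/IC50 HepG2.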

Series [4] is described as follows: Antioxidant activity assessed as DPPH radical scavenging activity at 1 uM after 30 mins in absence of light by spectrophotometric analysis relative to ascorbic acid. The series is classed as functional. In short, it runs like this:
(§2)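 Compounds were dissolved in methanol at 1 µM, and 200 µL was added to 0.4 mL of 0.1 mM DPPH in methanol. Mixtures stood 30 min in the dark and were read at 517 nm against a blank (no DPPH). The negative control used methanol in place of compound. I% = (Ablank − Asample)/Ablank × 100. Ascorbic acid was the reference. Means of 3 replicates.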
(In general: The DPPH test is a chemical assay of radical scavenging.)

A short description of series [5]: Antioxidant activity assessed as DPPH radical scavenging activity at 1 uM after 30 mins in absence of light by spectrophotometric analysis. The format is functional. In short, it runs like this:
as §2

A short description of series [6]: Upregulation of caspase-8 expression in human HepG2 cells at IC50 after 48 hrs by ELISA. The format is functional, cell-based. In short, it runs like this: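 Cells were trypsinized and lysed by liquid-nitrogen freeze–thaw. Lysates were incubated with HRP-conjugated anti-caspase-8 antibody for 30 min at 37 °C, with ELISA read-out at 450 nm. Levels were compared against untreated cells; mean ± SD, ANOVA with LSD/Dunnett post hoc.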
(In general: ELISA stands for enzyme-linked immunosorbent assay.)

Series [7] in a line: Glutathione peroxidase-like activity assessed as decrease in H2O2 reduction at 41 uM preincubated with compound followed by H2O2 addition after 3 mins by spectrophotometry based NADPH-reductase coupled assay relative to ebselen. In short, it runs like this: (§3)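 Buffer: 50 mM phosphate with 0.1% Triton X-100, plus NADPH reagent (24 µmol glutathione, 12 U glutathione reductase, 4.8 µmol NADPH). Compound was at 41 µM and the reaction was started with 0.8 mM H2O2. A340 was followed for 3 min, giving ΔA/min. Rates were corrected for background H2O2/GSH reaction, and for compound absorbance where colored. Ebselen (41 µM) served as reference.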

Series [8] can be described thus: Cytotoxicity against human MCF7 cells assessed as reduction in cell viability after 48 hrs by MTT assay. The series is classed as functional, cell-based. The settings on record: MCF7, 48 h. The method, boiled down:
as §1
On the technique in general: Formazan colour is commonly taken as a measure of viable cells.

Series [9] can be described thus: Glutathione peroxidase-like activity assessed as decrease in H2O2 reduction at 41 uM preincubated with compound followed by H2O2 addition after 3 mins by spectrophotometry based NADPH-reductase coupled assay. The method, boiled down: as §3
Series [10] can be described thus: Cytotoxicity against human HepG2 cells assessed as reduction in cell viability after 48 hrs by MTT assay. The format is functional, cell-based. The settings on record: HepG2, 48 h. The method, boiled down:
as §1

Series [11] in a line: Cytotoxicity against human WI38 cells assessed as reduction in cell viability after 48 hrs by MTT assay. The series is classed as toxicity, cell-based, WI-38. The method, boiled down:
as §1

A short description of series [12]: Downregulation of Ki67 expression in human HepG2 cells at IC50 after 48 hrs by ELISA. The series is classed as functional, cell-based. The method, boiled down:
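They were detached with trypsin and lysed by four rounds of ultrasonication before Ki-67 measurement. Comparison was with untreated cells; mean ± SD, ANOVA with LSD/Dunnett post hoc.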

The term pIC50 denotes −log10 of the IC50, conventionally taken in molar units. In general, IC50 refers to the point on the concentration scale where inhibition reaches its midpoint. As to `CC1=C([Se]c2ccc(NC(c3ccc(C)cc3)c3nnnn3C(C)(C)C)cc2)C(=O)c2ccccc2C1=O` (configuration not stated), the outcome in series [1], in series [6], in series [9] and in series [12] was Active. Also, the Activity in series [2] is 90; in series [5], 93%. Besides, in series [3], the selectivity ratio amounted to 0.8. Moreover, the fold change (FC) was 1 in series [4] and < 5 in series [7]. For the same compound, the negative-log IC50 (pIC50) in [8] is ≤ 4.00; in [10] it was 4.33. Further, the half-maximal inhibitory concentration (IC50) at 48 h in [11] was found to be 36 µM.
